High-throughput results: PubChem BioAssay, several laboratories
NPY-Y2 PAM-ag: human NPY-Y2 potentiation or agonism, primary screen | P49146 | cells expressing NPY-Y2, potentiator/agonist read-out | activation, % at 3.6 µM | 0.45% of 220,000 active | AID 1359; in the data active = activation above about 27%;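 note: cells stimulated with NPY near EC25 plus isoproterenol at EC100; 0% = vehicle plus submaximal agonist and 100% = vehicle plus saturating agonist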
Target sequence (P49146 whole entry, looked up): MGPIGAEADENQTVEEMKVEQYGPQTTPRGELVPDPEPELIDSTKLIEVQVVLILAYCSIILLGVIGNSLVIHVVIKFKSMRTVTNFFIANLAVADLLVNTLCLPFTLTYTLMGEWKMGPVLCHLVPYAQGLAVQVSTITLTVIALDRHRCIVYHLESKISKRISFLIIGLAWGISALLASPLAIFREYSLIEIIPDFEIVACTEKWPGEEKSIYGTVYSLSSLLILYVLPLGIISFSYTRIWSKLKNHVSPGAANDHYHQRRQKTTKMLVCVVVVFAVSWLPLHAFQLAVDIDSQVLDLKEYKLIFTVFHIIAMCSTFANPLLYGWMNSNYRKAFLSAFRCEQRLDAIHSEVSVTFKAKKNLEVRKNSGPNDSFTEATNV
NPY-Y1 PAM-ag: potentiates or activates human NPY-Y1 receptor; 0.37% of 220,000 active; NPY-Y1 expressing cells, potentiator/agonist activation; P25929; activation, % at 3.6 µM; in the data active = activation above about 33%, passing the limit was not always enough;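 note: cells stimulated with NPY at EC10 then isoproterenol at EC100; 0% = low agonist plus stimulus and 100% = saturating agonist plus stimulus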
EP2 modulator: EP2 receptor (human) modulation | EP2-expressing cells, cAMP HTRF FRET, PGE2 co-stimulation | induction, % at 25 µM | 0.83% of 260,000 active | AID 940;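 active = compounds whose cAMP rise, as percent of the full-agonist control response, exceeds 60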;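 note: rat C6 glioma line stably carrying human EP2 under a CMV promoter; the protocol text gives 20 µM as final concentration; 100% = response of wells given 1 µM PGE2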
Target sequence (P43116 whole entry, looked up): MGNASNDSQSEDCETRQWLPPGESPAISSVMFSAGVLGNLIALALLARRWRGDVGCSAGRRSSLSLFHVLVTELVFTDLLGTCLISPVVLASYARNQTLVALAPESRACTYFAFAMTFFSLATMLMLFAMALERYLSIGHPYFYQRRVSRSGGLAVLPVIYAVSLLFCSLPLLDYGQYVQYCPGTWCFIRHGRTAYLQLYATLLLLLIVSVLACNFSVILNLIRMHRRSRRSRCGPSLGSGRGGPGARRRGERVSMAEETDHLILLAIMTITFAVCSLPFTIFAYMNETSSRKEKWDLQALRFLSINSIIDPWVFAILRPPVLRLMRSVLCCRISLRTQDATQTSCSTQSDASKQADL
NPY-Y1 antag: blocks the human neuropeptide Y Y1 receptor | HEK293-CNG Y1 cells, membrane potential fluorescence; NPY at EC95, then isoproterenol | inhibition, % at 3.6 µM | 1% of 200,000 active | AID 1040;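 active = inhibition above the campaign mean inhibition of all tested compounds plus 3 SD, cut at about 20% in these data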;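 note: 0% = DMSO wells given NPY plus isoproterenol and 100% = isoproterenol alone without NPY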
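Material: HEK293 cells with Y1 receptor plus CNG channel; times: compound incubation 1 h at room temperature, readout 45 min post-stimulation; signal: fluorescence, membrane potential probe; read-out basis: fluorescence ratio normalized to % inhibition between controls; benchmarks: full-block control isoproterenol-only wells, zero-block control NPY plus isoproterenol wells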
NPY-Y2 antag: antagonists of human neuropeptide Y receptor Y2; P49146; inhibition, % at 2.7 µM; AID 793; 0.99% of 140,000 active; NPY-Y2 expressing cells, antagonist mode; in the data active = inhibition above about 17%;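 note: 0% = vehicle with agonist challenge and 100% = reference antagonist with challenge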
EP2 antag: inhibitors of human EP2 prostaglandin E2 receptor; inhibition, % at 25 µM; C6 glioma cells expressing human EP2, cAMP TR-FRET; cells stimulated with saturating PGE2; 0.52% of 260,000 active; P43116;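 active = percent inhibition above 40 after rounding to a whole number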;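 note: rat C6 glioma host cells with rolipram phosphodiesterase inhibitor present; the protocol text gives 20 µM as final concentration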
NPY-Y1 pot conf: confirmation of human NPY-Y1 receptor potentiators or agonists | shares compounds with NPY-Y1 PAM-ag | cell-based NPY-Y1 potentiator/agonist assay | activation, % at 3.6 µM | 20% of 280 active | AID 1546; in the data active = activation above about 45%;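 note: cells challenged with NPY at its EC10 plus isoproterenol stimulus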
NPY-Y2 counter: potentiates or activates NPY-Y2, counter-screen for NPY-Y1 hits. shares compounds with NPY-Y1 PAM-ag. HEK293-CNG cells, membrane-potential fluorescence (FLIPR), 1536-well. activation, % at 3.6 µM. 20% of 280 active; in the data active = activation above about 33%
NPY-Y1 agonist: human NPY-Y1 agonism as potentiator counter-screen; shares compounds with NPY-Y1 PAM-ag; HEK293 Y1-CNGC, membrane potential fluorescence, agonist mode; activation, % at 3.6 µM; 50% of 280 active; AID 1697;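 active = percent activation above the mean of DMSO-only control wells plus 3 SD of those wells, cut at about 18% in these data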;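 note: cells challenged with isoproterenol plus Ro 20-1724 with no NPY in test wells; Y1 agonism lowers isoproterenol-driven cAMP and reduces probe fluorescence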
NPY-Y2 agonist: human NPY-Y2 agonism as NPY-Y1 counter-screen; shares compounds with NPY-Y1 PAM-ag; HEK293 Y2-CNGC, membrane potential fluorescence, agonist mode; activation, % at 3.6 µM; 67% of 280 active; AID 1698;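 active = activation above the solvent-only control wells' mean plus 3 SD, cut at about 11% in these data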;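 note: 0% = DMSO with isoproterenol and 100% = 40 nM NPY maximal response; agonism lowers cAMP so well fluorescence drops in active wells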
CNGC inh 2: counter-screen for NPY-Y1 potentiators or agonists: CNG channel inhibitors | shares compounds with NPY-Y1 PAM-ag | 42% of 280 active | inhibition, % at 3.6 µM | HEK293-CNG parental, isoproterenol cAMP, membrane potential fluorescence;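 active = inhibition above the mean of stimulated solvent-only control wells plus 3 SD, cut at about 22% in these data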;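 note: 0% = isoproterenol-stimulated DMSO wells and 100% = unstimulated DMSO wells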
Starred values were filed as active, the others as inactive; nt = not tested or not shown. The list is not random: actives were taken first. Their share in the collection is about 2.8%.

SMILES	NPY-Y2 PAM-ag	NPY-Y1 PAM-ag	EP2 modulator	NPY-Y1 antag	NPY-Y2 antag	EP2 antag	NPY-Y1 pot conf	NPY-Y2 counter	NPY-Y1 agonist	NPY-Y2 agonist	CNGC inh 2
COc1ccc2cc(C(c3nnnn3C(C)(C)C)N3CCOCC3)c3nnnn3c2c1 (configuration not stated)	nt	nt	6	nt	nt	22	nt	nt	nt	nt	nt
COc1ccc(-c2nnc(SCC(=O)Nc3cccc(C(F)(F)F)c3)n2C)cc1OC	nt	nt	-9	nt	nt	9	nt	nt	nt	nt	nt
COc1ccc(-n2cc(CN[C@H]3CCCCNC3=O)c(-c3cccc(F)c3)n2)cc1	-27	10	-16	nt	nt	5	nt	nt	nt	nt	nt
Cc1[nH]c2ccccc2c1C(=O)CN1C(=O)NC(C)(c2ccc(Cl)cc2Cl)C1=O (configuration not stated)	28	56*	-26	-1	-5	8	44	32	32*	18*	27*
COCCCNCC(O)COc1ccccc1F (configuration not stated)	26	49*	35	-1	nt	8	30	25	31*	27*	4
Cc1ccc(NC(=O)c2noc3c2CCCCC3)cc1C	-5	49*	11	8	5	nt	-11	-4	-11	-5	-14
Cc1cccc(N(C(=O)Nc2ccc(Cl)cc2)C2=NCC(C)S2)n1 (configuration not stated)	-7	37*	21	-3	nt	4	2	0	3	12*	8
Cc1cc(C)c(C#N)c(N2CCN(Cc3ccccc3)CC2)n1	0	78*	7	2	0	11	-13	-8	-16	5	-2
Cc1c(/C=N/Nc2nc3ccccc3[nH]2)c2ccccc2n1C	37	56*	-101	nt	nt	16	47*	41*	35*	43*	34*
O=C(Cc1ccc2c(c1)OCO2)NC1(c2ccc(F)cc2)CCCC1	nt	nt	-19	nt	nt	1	nt	nt	nt	nt	nt
COc1ccc(-n2c(Cc3ccccc3)nnc2SCC(=O)N2CCCCC2)cc1	nt	nt	6	nt	nt	10	nt	nt	nt	nt	nt
COc1ccc(-c2cn(-c3ccc(Cl)cc3)c3[n+]2CCCCC3)cc1	-28	18	2	nt	nt	8	nt	nt	nt	nt	nt
COCCNC(=O)c1c(NC(=O)c2ccccc2)sc2c1CCCC2	nt	nt	28	nt	nt	14	nt	nt	nt	nt	nt
CS(=O)(=O)N1CCN(c2ccc(NC(=O)c3ccccc3F)cc2)CC1	nt	nt	-46	nt	nt	9	nt	nt	nt	nt	nt
CCN(CC)S(=O)(=O)c1ccc(NC(=O)c2cccs2)cc1	-17	86*	-14	1	nt	6	-6	-2	-8	3	6
CCOc1cc2c(cc1CN(Cc1ccccc1)Cc1ccncc1)OCO2	nt	nt	9	nt	nt	6	nt	nt	nt	nt	nt
O=c1cc(N2CCCCC2)c(-c2ccccc2)nn1Cc1ccc(Cl)cc1Cl	-7	16	60	3	-1	8	nt	nt	nt	nt	nt
Cc1nc(C)c(-c2csc(Nc3cccnc3)n2)s1	26	40*	-9	-16	-7	9	51*	41*	53*	52*	41*
COc1ccccc1NC(=O)Nc1ccc(-n2ccc(C(F)(F)F)n2)cc1	32	55*	-39	nt	nt	19	65*	49*	55*	38*	36*
COc1cccc(C(=O)NC(=O)Nc2cc(C)[nH]n2)c1	-11	76*	2	nt	nt	3	-6	-5	-4	4	-2
COC(=O)c1sc(NC(=O)c2ccc3c(c2)OCCO3)c(C#N)c1C	nt	nt	-34	nt	nt	9	nt	nt	nt	nt	nt
COCCCn1c(SCC(N)=O)nnc1-c1ccco1	nt	nt	-27	nt	nt	7	nt	nt	nt	nt	nt
O=C1CCC(/C=C/c2ccccc2)=NN1Cc1ccccc1Cl	-7	1	-32	4	2	6	nt	nt	nt	nt	nt
O=C(Cc1ccccc1F)N1CCC(n2nc(-c3cccs3)ccc2=O)CC1	nt	nt	6	nt	nt	nt	nt	nt	nt	nt	nt
O=C(Cn1c(=O)sc2ccccc21)OC(CCl)CCl	24	44*	-19	-9	0	7	78*	49*	62*	49*	75*
SMILES	NPY-Y2 PAM-ag	NPY-Y1 PAM-ag	EP2 modulator	NPY-Y1 antag	NPY-Y2 antag	EP2 antag	NPY-Y1 pot conf	NPY-Y2 counter	NPY-Y1 agonist	NPY-Y2 agonist	CNGC inh 2
CCC(CC)C(=O)Nc1c2c(nn1-c1ccc(OC)cc1)CS(=O)C2 (configuration not stated)	2	41*	15	3	2	7	-2	-2	-4	2	2
CC(C)Cc1nc(N2CCN(C(=O)C(C)C)CC2)c(C#N)c2c1CCC2	-9	31*	54	7	10	20	-22	-8	-26	-7	-9
O=C1c2cccc3cccc(c23)C(=O)N1CCN1CCN(CC(O)COCc2ccc(Cl)cc2)CC1 (configuration not stated)	29	37*	-40	3	3	13	41	46*	31*	57*	47*
CS/C(Nc1cc(Cl)ccc1Cl)=C(/C#N)C(=O)c1ccco1	6	51*	-19	nt	nt	16	17	7	12	16*	7
CC(=O)c1ccccc1OCC(O)CN1CCN(CCN2C(=O)c3cccc4cccc(c34)C2=O)CC1 (configuration not stated)	19	36*	-32	-7	nt	11	30	27	10	20*	15
Cc1ccc(NS(=O)(=O)c2cc([N+](=O)[O-])ccc2NNC(=S)Nc2cc(C)ccc2C)c(C)c1	11	16	-6	-6	-6	10	nt	nt	nt	nt	nt
O=C(CSc1nc2cc(C(F)(F)F)ccc2n1Cc1ccccc1)NC1CCS(=O)(=O)C1 (configuration not stated)	32	48*	-34	-10	2	9	91*	63*	78*	53*	72*
COc1ccccc1CCCNC(=O)c1nn2c(C)cc(C)nc2c1Cl	nt	nt	-52	nt	nt	6	nt	nt	nt	nt	nt
